Results published in ChEMBL document CHEMBL1148762, “Lysosome and HER3 (ErbB3) selective anticancer agent kahalalide F: semisynthetic modifications and antifungal lead-exploration studies” (J Med Chem, 2007).
≈ marks a conversion by molar mass, not a printed value.

Assays:
[1] = tested on: Mycobacterium tuberculosis; test: Antibacterial activity against Mycobacterium tuberculosis H37Rv at 16 ug/mL by micro plate alamar blue assay; format: functional
Method in brief: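 M. tuberculosis H37Rv ATCC 27294 grown in BACTEC 12B medium; microplate Alamar blue assay (MABA). Primary screen at a single concentration of 16 µg/mL, read as percent inhibition.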

[2] = tested on: Mycobacterium tuberculosis; test: Antibacterial activity against Mycobacterium tuberculosis H37Rv by micro plate alamar blue assay; format: functional
Fusarium oxysporum [3] = test: Antimicrobial activity against Fusarium oxysporum at 30 uM after 72 hrs by microtiter assay; format: functional
Method in brief: (§1)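 96-well microdilution broth assay with conidia (3 × 10^5 conidia/mL, harvested from 7-day PDA cultures and filtered) against F. oxysporum, F. proliferatum and F. solani at 0.3, 3 and 30 µM. Plates were held at 24 ± 1 °C under a 12 h photoperiod. Growth was read at 620 nm at 24, 48 and 72 h and reported as percent inhibition from mean absorbance with standard error.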

Fusarium solani [4] = test: Antimicrobial activity against Fusarium solani at 0.3 uM after 72 hrs by microtiter assay; format: functional; method in brief: as §1
Fusarium solani [5] = test: Antimicrobial activity against Fusarium solani at 3 uM after 48 hrs by microtiter assay; format: functional; method in brief: as §1
Fusarium proliferatum [6] = test: Antimicrobial activity against Fusarium proliferatum at 30 uM after 48 hrs by microtiter assay; format: functional; method in brief: as §1
Fusarium oxysporum [7] = test: Antimicrobial activity against Fusarium oxysporum at 30 uM after 48 hrs by microtiter assay; format: functional; method in brief: as §1
Leishmania donovani = test: Antiparasitic activity against Leishmania donovani; format: functional, organism-based
Fusarium solani [8] = test: Antimicrobial activity against Fusarium solani at 30 uM after 72 hrs by microtiter assay; format: functional; method in brief: as §1
Cryptococcus neoformans = test: Antimicrobial activity against Cryptococcus neoformans ATCC 90113; format: functional, organism-based
Fusarium proliferatum [9] = test: Antimicrobial activity against Fusarium proliferatum at 30 uM after 72 hrs by microtiter assay; format: functional; method in brief: as §1
Fusarium solani [10] = test: Antimicrobial activity against Fusarium solani at 0.3 uM after 48 hrs by microtiter assay; format: functional; method in brief: as §1
Fusarium proliferatum [11] = test: Antimicrobial activity against Fusarium proliferatum at 0.3 uM after 72 hrs by microtiter assay; format: functional; method in brief: as §1
[12] = tested on: Mycobacterium intracellulare; test: Antimicrobial activity against Mycobacterium intracellular ATCC 23068; format: functional, organism-based
Aspergillus fumigatus = test: Antimicrobial activity against Aspergillus fumigatus ATCC 90906; format: functional, organism-based
Fusarium proliferatum [13] = test: Antimicrobial activity against Fusarium proliferatum at 3 uM after 48 hrs by microtiter assay; format: functional; method in brief: as §1
Fusarium oxysporum [14] = test: Antimicrobial activity against Fusarium oxysporum at 0.3 uM after 48 hrs by microtiter assay; format: functional; method in brief: as §1
Fusarium oxysporum [15] = test: Antimicrobial activity against Fusarium oxysporum at 0.3 uM after 72 hrs by microtiter assay; format: functional; method in brief: as §1
Fusarium solani [16] = test: Antimicrobial activity against Fusarium solani at 30 uM after 48 hrs by microtiter assay; format: functional; method in brief: as §1
Fusarium proliferatum [17] = test: Antimicrobial activity against Fusarium proliferatum at 0.3 uM after 48 hrs by microtiter assay; format: functional; method in brief: as §1
Fusarium oxysporum [18] = test: Antimicrobial activity against Fusarium oxysporum at 3 uM after 48 hrs by microtiter assay; format: functional; method in brief: as §1
Fusarium proliferatum [19] = test: Antimicrobial activity against Fusarium proliferatum at 3 uM after 72 hrs by microtiter assay; format: functional; method in brief: as §1
Fusarium oxysporum [20] = test: Antimicrobial activity against Fusarium oxysporum at 3 uM after 72 hrs by microtiter assay; format: functional; method in brief: as §1
Candida albicans = test: Antimicrobial activity against Candida albicans ATCC 90028; format: functional, organism-based
Fusarium solani [21] = test: Antimicrobial activity against Fusarium solani at 3 uM after 72 hrs by microtiter assay; format: functional; method in brief: as §1
T47D = test: Cytotoxicity against human T47D cells; format: functional
Method in brief: (§2)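 NCI Developmental Therapeutics Program cell panel. GI50 is the concentration that reduces growth of treated cells to half that of untreated controls. TGI is the concentration that completely halts growth.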

RPMI-8226 = test: Cytotoxicity against human RPMI8226 cells; format: functional; method in brief: as §2
SNB-75 = test: Cytotoxicity against human SNB75 cells; format: functional; method in brief: as §2
HCT-15 = test: Cytotoxicity against human HCT15 cells; format: functional; method in brief: as §2
PC-3 = test: Cytotoxicity against human PC3 cells; format: functional; method in brief: as §2
KM12 = test: Cytotoxicity against human KM12 cells; format: functional; method in brief: as §2
DU-145 = test: Cytotoxicity against human DU145 cells; format: functional; method in brief: as §2
SK-OV-3 = test: Cytotoxicity against human SK-OV3 cells; format: functional; method in brief: as §2
COLO 205 = test: Cytotoxicity against human COLO205 cells; format: functional; method in brief: as §2
A549 = test: Cytotoxicity against human A549 cells; format: functional; method in brief: as §2
ACHN = test: Cytotoxicity against human ACHN cells; format: functional; method in brief: as §2
NCI-H322M = test: Cytotoxicity against human NCI-H322M cells; format: functional; method in brief: as §2
Hs-578T = test: Cytotoxicity against human HS578T cells; format: functional; method in brief: as §2
HT-29 = test: Cytotoxicity against human HT29 cells; format: functional; method in brief: as §2
HCC 2998 = test: Cytotoxicity against human HCC2998 cells; format: functional; method in brief: as §2

Compound: CO[C@H]1/C=C/O[C@@]2(C)Oc3c(C)c(O)c4c(O)c(c(/C=N/N5CCN(C)CC5)c(O)c4c3C2=O)NC(=O)/C(C)=C\C=C\[C@H](C)[C@H](O)[C@@H](C)[C@@H](O)[C@@H](C)[C@H](OC(C)=O)[C@@H]1C [RIFAMPIN]
- inhibition at 16 µg/mL [1]: 93%
- MIC [2]: 0.08 µg/mL (≈ 0.0972 µM)

Compound: C/C=C1\NC(=O)[C@H](Cc2ccccc2)NC(=O)[C@@H](C(C)C)NC(=O)[C@@H]([C@@H](C)CC)NC(=O)[C@H](NC(=O)[C@H](NC(=O)[C@H](CCCNCCCCCC)NC(=O)[C@H]2CCCN2C(=O)[C@H](NC(=O)[C@@H](NC(=O)[C@@H](NC(=O)[C@H](NC(=O)CCCC(C)C)C(C)C)[C@@H](C)O)C(C)C)C(C)C)[C@@H](C)CC)[C@@H](C)OC(=O)[C@H](C(C)C)NC1=O
- inhibition at 30 µM (Fusarium oxysporum [3]): 89%
- inhibition at 0.3 µM (Fusarium solani [4]): 0%
- inhibition at 3 µM (Fusarium solani [5]): 0%
- inhibition at 30 µM (Fusarium proliferatum [6]): 95.3%
- inhibition at 30 µM (Fusarium oxysporum [7]): 93.6%
- IC90 (Leishmania donovani): 34 µg/mL (≈ 21.8 µM)
- inhibition at 30 µM (Fusarium solani [8]): 94.7%
- MFC (Cryptococcus neoformans): 10 µM (≈ 15.6 µg/mL)
- MIC (Cryptococcus neoformans): 5 µM (≈ 7.81 µg/mL)
- inhibition at 30 µM (Fusarium proliferatum [9]): 92.8%
- inhibition at 0.3 µM (Fusarium solani [10]): 0%
- inhibition at 0.3 µM (Fusarium proliferatum [11]): 0%
- MBC [12]: > 20 µM
- MIC [12]: > 20 µM
- inhibition at 16 µg/mL [1]: 88%
- MFC (Aspergillus fumigatus): 20 µM (≈ 31.2 µg/mL)
- MIC (Aspergillus fumigatus): 10 µM (≈ 15.6 µg/mL)
- inhibition at 3 µM (Fusarium proliferatum [13]): 0%
- inhibition at 0.3 µM (Fusarium oxysporum [14]): 0%
- inhibition at 0.3 µM (Fusarium oxysporum [15]): 0%
- inhibition at 30 µM (Fusarium solani [16]): 94.3%
- inhibition at 0.3 µM (Fusarium proliferatum [17]): 0%
- inhibition at 3 µM (Fusarium oxysporum [18]): 0%
- MIC [2]: > 16 µg/mL
- inhibition at 3 µM (Fusarium proliferatum [19]): 0%
- inhibition at 3 µM (Fusarium oxysporum [20]): 0%
- MFC (Candida albicans): 20 µM (≈ 31.2 µg/mL)
- MIC (Candida albicans): 20 µM (≈ 31.2 µg/mL)
- inhibition at 3 µM (Fusarium solani [21]): 0%

Compound: C/C=C1\NC(=O)[C@H](Cc2ccccc2)NC(=O)[C@@H](C(C)C)NC(=O)[C@@H]([C@@H](C)CC)NC(=O)[C@H](NC(=O)[C@H](NC(=O)[C@H](CCCNCc2cccs2)NC(=O)[C@H]2CCCN2C(=O)[C@H](NC(=O)[C@@H](NC(=O)[C@@H](NC(=O)[C@H](NC(=O)CCCC(C)C)C(C)C)[C@@H](C)O)C(C)C)C(C)C)[C@@H](C)CC)[C@@H](C)OC(=O)[C@H](C(C)C)NC1=O
- IC50 (Leishmania donovani): 17 µg/mL (≈ 10.8 µM)
- IC50 (Cryptococcus neoformans): 1910 nM
- IC50 [12]: 12000 nM
- IC50 (Aspergillus fumigatus): 3220 nM
- IC50 (Candida albicans): 3810 nM

Compound: C/C=C1\NC(=O)[C@H](Cc2ccccc2)NC(=O)[C@@H](C(C)C)NC(=O)[C@@H]([C@@H](C)CC)NC(=O)[C@H](NC(=O)[C@H](NC(=O)[C@H](CCCNCc2ccc(F)cc2)NC(=O)[C@H]2CCCN2C(=O)[C@H](NC(=O)[C@@H](NC(=O)[C@@H](NC(=O)[C@H](NC(=O)CCCC(C)C)C(C)C)[C@@H](C)O)C(C)C)C(C)C)[C@@H](C)CC)[C@@H](C)OC(=O)[C@H](C(C)C)NC1=O
- GI50 (T47D): 161 nM
- TGI (T47D): 333 nM
- inhibition at 30 µM (Fusarium oxysporum [3]): 94.3%
- GI50 (RPMI-8226): 475 nM
- TGI (RPMI-8226): 1780 nM
- GI50 (SNB-75): 265 nM
- TGI (SNB-75): 655 nM
- GI50 (HCT-15): 151 nM
- TGI (HCT-15): 289 nM
- GI50 (PC-3): 142 nM
- TGI (PC-3): 287 nM
- inhibition at 0.3 µM (Fusarium solani [4]): 0%
- inhibition at 3 µM (Fusarium solani [5]): 16.5%
- GI50 (KM12): 179 nM
- TGI (KM12): 379 nM
- inhibition at 30 µM (Fusarium proliferatum [6]): 97.5%
- inhibition at 30 µM (Fusarium oxysporum [7]): 96.6%
- inhibition at 30 µM (Fusarium solani [8]): 97.3%
- MFC (Cryptococcus neoformans): 10 µM (≈ 15.9 µg/mL)
- MIC (Cryptococcus neoformans): 10 µM (≈ 15.9 µg/mL)
- inhibition at 30 µM (Fusarium proliferatum [9]): 96.1%
- inhibition at 0.3 µM (Fusarium solani [10]): 0%
- inhibition at 0.3 µM (Fusarium proliferatum [11]): 0%
- GI50 (DU-145): 112 nM
- TGI (DU-145): 230 nM
- GI50 (SK-OV-3): 183 nM
- TGI (SK-OV-3): 387 nM
- MBC [12]: > 20 µM
- MIC [12]: > 20 µM
- inhibition at 16 µg/mL [1]: 77%
- MFC (Aspergillus fumigatus): > 20 µM
- MIC (Aspergillus fumigatus): > 20 µM
- inhibition at 3 µM (Fusarium proliferatum [13]): 0%
- inhibition at 0.3 µM (Fusarium oxysporum [14]): 0%
- GI50 (COLO 205): 156 nM
- TGI (COLO 205): 315 nM
- GI50 (A549): 161 nM
- TGI (A549): 340 nM
- inhibition at 0.3 µM (Fusarium oxysporum [15]): 0%
- inhibition at 30 µM (Fusarium solani [16]): 97.3%
- inhibition at 0.3 µM (Fusarium proliferatum [17]): 0%
- GI50 (ACHN): 1080 nM
- TGI (ACHN): 2060 nM
- GI50 (NCI-H322M): 203 nM
- TGI (NCI-H322M): 429 nM
- GI50 (Hs-578T): 212 nM
- TGI (Hs-578T): 695 nM
- inhibition at 3 µM (Fusarium oxysporum [18]): 0%
- inhibition at 3 µM (Fusarium proliferatum [19]): 0%
- inhibition at 3 µM (Fusarium oxysporum [20]): 0%
- GI50 (HT-29): 151 nM
- TGI (HT-29): 288 nM
- MFC (Candida albicans): > 20 µM
- MIC (Candida albicans): > 20 µM
- GI50 (HCC 2998): 201 nM
- TGI (HCC 2998): 517 nM
- inhibition at 3 µM (Fusarium solani [21]): 0%
